From ChEMBL document CHEMBL1799968, “Dimethyl-diphenyl-propanamide derivatives as nonsteroidal dissociated glucocorticoid receptor agonists” (J Med Chem, 2010) come the findings set out here.

In one data set the target is T1, Estrogen receptor (Homo sapiens, UniProt P03372).
T1 sequence (P03372 whole entry): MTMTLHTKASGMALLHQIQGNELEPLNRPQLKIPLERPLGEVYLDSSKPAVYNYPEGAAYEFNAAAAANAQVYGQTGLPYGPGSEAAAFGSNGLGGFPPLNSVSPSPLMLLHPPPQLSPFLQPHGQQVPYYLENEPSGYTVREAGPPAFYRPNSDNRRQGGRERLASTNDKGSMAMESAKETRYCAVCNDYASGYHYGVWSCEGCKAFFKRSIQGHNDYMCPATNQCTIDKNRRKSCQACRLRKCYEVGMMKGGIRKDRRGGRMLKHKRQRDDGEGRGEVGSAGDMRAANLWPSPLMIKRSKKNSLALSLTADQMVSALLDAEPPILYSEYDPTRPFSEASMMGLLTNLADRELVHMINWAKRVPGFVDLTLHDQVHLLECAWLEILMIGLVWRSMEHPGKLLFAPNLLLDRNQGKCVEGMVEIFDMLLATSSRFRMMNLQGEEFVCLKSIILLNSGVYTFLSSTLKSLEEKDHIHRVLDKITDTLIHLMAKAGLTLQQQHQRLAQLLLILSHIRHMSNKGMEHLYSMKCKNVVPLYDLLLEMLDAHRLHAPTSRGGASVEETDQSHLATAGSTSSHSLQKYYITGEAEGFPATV
Put plainly: Binding affinity to ERalpha by fluorescence polarization assay. Put shortly: (§1)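 Fluorescence polarization competition of test compound against a fluorescently labelled ligand for binding to full-length receptor or its ligand-binding domain.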

Data set [1] addresses T2, Mineralocorticoid receptor (Homo sapiens, UniProt P08235).
T2 sequence (P08235 whole entry): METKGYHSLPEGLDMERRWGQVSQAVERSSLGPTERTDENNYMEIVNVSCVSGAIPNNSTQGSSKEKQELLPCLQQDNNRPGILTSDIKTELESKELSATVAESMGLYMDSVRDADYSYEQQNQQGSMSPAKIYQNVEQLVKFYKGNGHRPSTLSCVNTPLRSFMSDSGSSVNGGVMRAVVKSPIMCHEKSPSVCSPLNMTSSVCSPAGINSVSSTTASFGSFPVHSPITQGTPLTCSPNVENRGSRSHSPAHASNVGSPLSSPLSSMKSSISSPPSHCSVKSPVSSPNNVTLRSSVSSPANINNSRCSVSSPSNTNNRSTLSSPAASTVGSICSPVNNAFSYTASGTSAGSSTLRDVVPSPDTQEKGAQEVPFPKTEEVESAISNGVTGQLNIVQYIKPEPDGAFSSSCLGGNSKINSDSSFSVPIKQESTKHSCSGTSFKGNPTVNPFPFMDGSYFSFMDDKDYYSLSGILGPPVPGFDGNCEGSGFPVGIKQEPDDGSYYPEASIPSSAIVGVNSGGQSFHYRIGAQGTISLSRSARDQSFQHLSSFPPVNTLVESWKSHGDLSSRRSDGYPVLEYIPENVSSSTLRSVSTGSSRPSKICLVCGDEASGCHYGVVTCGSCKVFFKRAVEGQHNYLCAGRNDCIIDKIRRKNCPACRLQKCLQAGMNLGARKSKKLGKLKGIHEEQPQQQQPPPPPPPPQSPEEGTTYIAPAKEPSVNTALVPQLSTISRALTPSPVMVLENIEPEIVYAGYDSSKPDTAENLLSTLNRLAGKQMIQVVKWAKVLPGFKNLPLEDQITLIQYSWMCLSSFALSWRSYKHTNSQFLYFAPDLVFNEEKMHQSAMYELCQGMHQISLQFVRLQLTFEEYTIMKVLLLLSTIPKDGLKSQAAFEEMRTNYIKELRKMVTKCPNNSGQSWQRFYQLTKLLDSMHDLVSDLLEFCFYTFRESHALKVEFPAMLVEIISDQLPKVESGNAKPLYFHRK
Put plainly: Agonist activity at mineralocorticoid receptor in human A549 cells. It is filed as functional, cell-based.

The test system of data set [2] is Rattus norvegicus. Briefly: Antiinflammatory activity against carrageenan-induced paw edema Sprague-Dawley rat model assessed as inhibition of hind paw swelling at 30 mg/kg, po measured after 5 hrs post carrageenan challenge. The format is functional. The method in brief:
(§2)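 Male SD rats, fasted overnight plus up to 6 h more. Baseline hind paw volume taken by water plethysmometer. A single oral dose was given in a biologically acceptable medium. 2 h later, under anaesthesia, 1% carrageenan in PBS was injected subcutaneously into both hind paws. Volume was read 3 h post challenge, and swelling was taken as post-challenge minus baseline.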

For data set [3], the system named is Rattus norvegicus. Put plainly: Antiinflammatory activity in po dosed carrageenan-induced paw edema Sprague-Dawley rat model assessed as inhibition of hind paw swelling after 5 hrs post carrageenan challenge. It is filed as functional. The method in brief:
as §2
For orientation: Carrageenan injected into the paw causes an acute inflammation.

In data set [4] the test system is Rattus norvegicus. Briefly: Toxicity in Sprague-Dawley rat assessed as induction of TAT activity in liver homogenates at 30 mg/kg, po after 6 hrs. It is filed as organism-based. Also on record: dose 30 mg/kg, route oral. Conditions: in vivo. Put shortly:
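Male SD rats, fasted, single oral dose. Liver was biopsied 6 h postdose, snap frozen, homogenised in 150 mM KCl and centrifuged. Protein-normalised supernatants were assayed for TAT activity, read as OD at 340 nm. Values are given as % of TAT activity in prednisolone-treated (30 mg/kg) rats.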

Data set [5] relates to Rattus norvegicus. Put plainly: Toxicity in Sprague-Dawley rat assessed as increase in serum glucose level at 30 mg/kg, po after 6 hrs. It is filed as organism-based. The arrangement: dose 30 mg/kg, route oral. To be noted: in vivo. Put shortly: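 Male SD rats, fasted overnight plus up to 6 h, were given a single oral dose in a biologically acceptable medium. At 6 h they were euthanised with CO2, and blood was taken by intracardiac puncture. Serum glucose was measured by the hexokinase method on an automated chemistry analyzer.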

The next data set concerns the target T3, Progesterone receptor (Homo sapiens, UniProt P06401).
T3 sequence (P06401 whole entry): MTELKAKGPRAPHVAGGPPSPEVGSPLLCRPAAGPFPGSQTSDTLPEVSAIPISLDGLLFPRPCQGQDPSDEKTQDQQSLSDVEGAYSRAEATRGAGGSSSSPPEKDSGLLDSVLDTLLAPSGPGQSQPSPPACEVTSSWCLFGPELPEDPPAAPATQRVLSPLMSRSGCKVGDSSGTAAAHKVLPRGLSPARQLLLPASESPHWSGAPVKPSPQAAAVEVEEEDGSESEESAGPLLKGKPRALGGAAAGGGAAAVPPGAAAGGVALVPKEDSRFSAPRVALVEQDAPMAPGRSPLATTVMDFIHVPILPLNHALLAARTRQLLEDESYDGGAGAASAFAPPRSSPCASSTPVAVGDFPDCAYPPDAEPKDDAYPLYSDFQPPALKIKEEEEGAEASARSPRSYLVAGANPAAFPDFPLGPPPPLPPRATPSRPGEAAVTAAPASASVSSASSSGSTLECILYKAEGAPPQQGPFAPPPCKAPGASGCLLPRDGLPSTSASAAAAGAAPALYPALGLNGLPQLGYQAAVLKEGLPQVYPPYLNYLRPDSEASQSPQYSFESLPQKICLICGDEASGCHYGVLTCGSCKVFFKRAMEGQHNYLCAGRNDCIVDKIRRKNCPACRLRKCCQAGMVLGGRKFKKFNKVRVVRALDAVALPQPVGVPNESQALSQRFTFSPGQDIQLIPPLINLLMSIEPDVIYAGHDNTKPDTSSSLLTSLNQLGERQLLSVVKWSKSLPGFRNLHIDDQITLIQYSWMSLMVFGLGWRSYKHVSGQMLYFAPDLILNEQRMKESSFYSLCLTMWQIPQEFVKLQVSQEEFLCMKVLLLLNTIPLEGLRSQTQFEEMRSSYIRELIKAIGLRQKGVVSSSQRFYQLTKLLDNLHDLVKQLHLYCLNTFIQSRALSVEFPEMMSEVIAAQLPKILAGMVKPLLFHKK
Put plainly: Binding affinity to progesterone receptor by fluorescence polarization assay. Put shortly: as §1

The next data set deals with T4, Androgen receptor (Homo sapiens, UniProt P10275).
T4 sequence (P10275 whole entry): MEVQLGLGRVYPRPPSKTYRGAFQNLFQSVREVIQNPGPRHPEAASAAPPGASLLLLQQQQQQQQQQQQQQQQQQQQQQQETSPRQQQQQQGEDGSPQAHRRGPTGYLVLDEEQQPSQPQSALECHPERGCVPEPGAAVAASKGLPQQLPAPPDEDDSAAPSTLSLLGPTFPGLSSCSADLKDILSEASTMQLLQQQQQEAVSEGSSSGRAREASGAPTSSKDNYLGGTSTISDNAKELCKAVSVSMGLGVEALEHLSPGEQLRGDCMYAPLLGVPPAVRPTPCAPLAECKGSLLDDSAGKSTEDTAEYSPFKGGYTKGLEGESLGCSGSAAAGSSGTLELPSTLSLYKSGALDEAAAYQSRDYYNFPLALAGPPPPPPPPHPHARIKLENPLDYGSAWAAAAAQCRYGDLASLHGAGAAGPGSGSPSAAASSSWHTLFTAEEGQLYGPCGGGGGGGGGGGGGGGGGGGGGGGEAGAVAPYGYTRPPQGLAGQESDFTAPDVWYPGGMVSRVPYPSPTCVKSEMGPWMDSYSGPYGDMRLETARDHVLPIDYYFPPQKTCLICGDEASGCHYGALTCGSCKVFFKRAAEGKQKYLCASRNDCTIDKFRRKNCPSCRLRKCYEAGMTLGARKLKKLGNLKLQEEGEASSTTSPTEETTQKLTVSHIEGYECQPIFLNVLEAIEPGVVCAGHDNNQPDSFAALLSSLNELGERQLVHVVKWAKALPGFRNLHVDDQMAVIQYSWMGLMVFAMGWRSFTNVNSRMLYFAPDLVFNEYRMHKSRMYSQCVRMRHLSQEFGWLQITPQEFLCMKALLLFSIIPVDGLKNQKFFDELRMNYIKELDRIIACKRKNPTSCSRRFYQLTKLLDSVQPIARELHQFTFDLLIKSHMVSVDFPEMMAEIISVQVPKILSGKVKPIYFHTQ
Briefly: Binding affinity to androgen receptor by fluorescence polarization assay. The method in brief:
as §1
A general note: In fluorescence polarisation assays a small probe gives low polarisation when free and higher when bound to something large.

A value given as a limit tells only on which side of the number the result lay.

A word on the Ki: it is the dissociation constant of the complex between target and ligand, obtained from inhibition or displacement. One may read the EC50 as the concentration that produces a half-maximal response. A high value points to weaker potency. Broadly, the inhibition in vivo is the change of the read-out against control, counted positive when it falls. Broadly, the ED50 is the midpoint of the dose-response relation. At Estrogen receptor, `C[C@]12C=CC(=O)C=C1CC[C@@H]1[C@@H]2[C@@H](O)C[C@@]2(C)[C@H]1CC[C@]2(O)C(=O)CO` [PREDNISOLONE] displayed a Ki above 5 µM. This compound also gave an EC50 in data set [1] of 2 nM. For the same compound, in the data set on Rattus norvegicus [2] (30 mg/kg), the “inhibition (INH)” value amounted to 42%. In addition, in the data set on Rattus norvegicus [2] (Rattus norvegicus, Sprague-Dawley, po, 5 h), the inhibition in vivo at 30 mg/kg came out at 57%. Moreover, in the data set with Rattus norvegicus [3], the ED50 amounted to 19 mg/kg. Further, the Activity result in the data set with Rattus norvegicus [4] and in the data set with Rattus norvegicus [5] was “Toxic” in each case.
Turning to `CC(C)(C(=O)Nc1nncs1)[C@@H](c1ccccc1)c1ccc(O)c(F)c1`, the inhibitory constant (Ki) on Estrogen receptor is above 50 µM; on Progesterone receptor, 55 nM; on Androgen receptor, 993 nM. In data set [1], this compound yielded an EC50 above 5000 nM.
